Paper PMC7141409 (Journal of biomolecular NMR, 2019)

Experiments:
rice = rice strain with OsIAA11 P106L; cited from earlier work
[1] = test system: E3 ubiquitin ligase SCF^TIR1; settings: rice strain with OsIAA11 P106L; cited from earlier work
[2] = test system: ^15N-OsIAA11^72−125 (W104-P105 peptide bond); assay: Nzz-exchange: catalyzed cis-trans exchange of W104-P105; assay type: biochemical, rice
Procedure, shortened: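 15N-labeled OsIAA11 72–125 substrate (800μM) with 16μM enzyme (LRT2 mutant or homolog) in NMR buffer (50mM KCl, 20mM KPO4, 3mM TCEP, 5mM NaN3, 0.1% protease inhibitor cocktail, pH=6.67). Protein concentrations were set by A280 using theoretical extinction coefficients. Nzz-exchange spectra were processed to give the observed cis-trans exchange rate (kexobs) of the W104-P105 bond with uncertainties.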

[3] = Succinyl-Ala-Ala-Pro-Phe-NH-Mec; cited from earlier work

Molecule	Lateral root development (rice)	Proteasomal degradation [1]	Nzz exchange crosspeaks / activity ([2]; 16μM enzyme, 800μM OsIAA11^72–125)	Nzz-measured kexobs ([2]; 1H-15N Nzz exchange, 16μM enzyme, 800μM OsIAA11^72–125, NMR buffer pH=6.67) [s⁻¹]	Activity relative to WT LRT2 on OsIAA11 ([2]; Nzz, % of WT LRT2 activity) [%]	kcat/Km relative to hCypA [3]
OsIAA11 P106L: OsIAA11 P106L mutation (directly adjacent to the W104-P105 peptide bond) (protein, UniProt Q75GK0 1-233, looked up, variant P106L) Auxin-responsive protein IAA11: MAGLGFDETELRLGLPGAGELAARSSGKRGFAETIDLKLKLQPAAPAAVSGEEGAQEDKEDADAAAAAADEKMSMKRSASQSSVVTAEPDPDKPRAPKAQVVGWPLVRSFRKNVLAEKCKAAALVKVSMDGAPYLRKIDVAMYKSYPELSMAFQNMFTSFTIGKCGSHQQLKESNKLRDDLEYVPTYEDKDGDWMLVGDVPWEMFVESCKRLRIMKGSEAIGLAPRAVEKCKS	no induction of lateral root development	evades proteasomal degradation	–	–	–	–
PPIB: petidyl-prolyl isomerase B from E. coli (Uniprot entry P23869) (protein, UniProt P23869 1-164, looked up) Peptidyl-prolyl cis-trans …: MVTFHTNHGDIVIKTFDDKAPETVKNFLDYCREGFYNNTIFHRVINGFMIQGGGFEPGMKQKATKEPIKNEANNGLKNTRGTLAMARTQAPHSATAQFFINVVDNDFLNFSGESLQGWGYCVFAEVVDGMDVVDKIKGVATGRSGMHQDVPKEDVIIESVTVSE	–	–	clear exchange crosspeaks	0.37 ± 0.04	60	more than an order of magnitude higher kcat/Km than hCypA
